In ChEMBL document CHEMBL4689842, “EUbOPEN Chemogenomics Library wave 1” (2021):

Tested on: Fibroblast
Test: Multiplex assay against human fibroblast
Format: toxicity, cell-based
How it was run: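 Tubulin, mitochondrial-mass and membrane-permeability phenotypes are per cents of healthy-nucleus cells. Cells were gated by CellPathfinder machine learning into Hoechst high-intensity objects or normal cells, normal cells into healthy, pyknosed or fragmented nuclei, and pyknosed cells into mitotic or apoptotic. Before that, live cells stained at seeding with Hoechst33342, BioTracker Green Microtubule Cytoskeleton Dye, MitoTracker Red and Annexin V Alexa Fluor 680 were imaged on a CQ1 microscope at 37°C and 5% CO2 after compound addition.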

[1] = 12 h, 1 µM, compound concentration 1 uM, replicate 1
[2] = 12 h, 1 µM, compound concentration 1 uM, replicate 2
[3] = 12 h, 10 µM, compound concentration 10 uM, replicate 1
[4] = 12 h, 10 µM, compound concentration 10 uM, replicate 2
[5] = 24 h, 1 µM, compound concentration 1 uM, replicate 1
[6] = 24 h, 1 µM, compound concentration 1 uM, replicate 2
[7] = 24 h, 10 µM, compound concentration 10 uM, replicate 1
[8] = 24 h, 10 µM, compound concentration 10 uM, replicate 2
[9] = 48 h, 1 µM, compound concentration 1 uM, replicate 1
[10] = 48 h, 1 µM, compound concentration 1 uM, replicate 2
[11] = 48 h, 10 µM, compound concentration 10 uM, replicate 1
[12] = 48 h, 10 µM, compound concentration 10 uM, replicate 2

## COC(=O)C1=C(C)NC(C)=C(C(=O)OCCCN2CCC(c3ccccc3)(c3ccccc3)CC2)[C@H]1c1cccc([N+](=O)[O-])c1 [NIGULDIPINE]
[1]
  Population Apoptotic (%): 65%
  Population Fragmented Nuclei (%): 17%
  Population Healthy Nuclei (%): 45%
  Population Hoechst High Intensity Objects (%): 12%
  Population Membrane Permeable-Phenotype (%): 2%
  Population Mitochondria Different-Phenotype (%): 85%
  Population Mitotic Cells (%): 34%
  Population Normal (%): 87%
  Population Pyknosed Nuclei (%): 36%
  Population Tubulin-Different-Phenotype (%): 100%
  Total Cell Count: 99
[2]
  Population Apoptotic (%): 91%
  Population Fragmented Nuclei (%): 6%
  Population Healthy Nuclei (%): 78%
  Population Hoechst High Intensity Objects (%): 9%
  Population Membrane Permeable-Phenotype (%): 66%
  Population Mitochondria Different-Phenotype (%): 100%
  Population Mitotic Cells (%): 8%
  Population Normal (%): 90%
  Population Pyknosed Nuclei (%): 15%
  Total Cell Count: 945
[3]
  Population Apoptotic (%): 65%
  Population Fragmented Nuclei (%): 19%
  Population Healthy Nuclei (%): 10%
  Population Hoechst High Intensity Objects (%): 16%
  Population Membrane Permeable-Phenotype (%): 63%
  Population Mitochondria Different-Phenotype (%): 18%
  Population Mitotic Cells (%): 34%
  Population Normal (%): 83%
  Population Pyknosed Nuclei (%): 69%
  Population Tubulin-Different-Phenotype (%): 72%
  Total Cell Count: 124
[4]
  Population Apoptotic (%): 76%
  Population Fragmented Nuclei (%): 67%
  Population Healthy Nuclei (%): 3%
  Population Hoechst High Intensity Objects (%): 12%
  Population Membrane Permeable-Phenotype (%): 100%
  Population Mitochondria Different-Phenotype (%): 50%
  Population Mitotic Cells (%): 23%
  Population Normal (%): 87%
  Population Pyknosed Nuclei (%): 29%
  Population Tubulin-Different-Phenotype (%): 100%
  Total Cell Count: 87
[5]
  Population Apoptotic (%): 76%
  Population Fragmented Nuclei (%): 25%
  Population Healthy Nuclei (%): 53%
  Population Hoechst High Intensity Objects (%): 13%
  Population Membrane Permeable-Phenotype (%): 7%
  Population Mitochondria Different-Phenotype (%): 85%
  Population Mitotic Cells (%): 23%
  Population Normal (%): 86%
  Population Pyknosed Nuclei (%): 20%
  Population Tubulin-Different-Phenotype (%): 90%
  Total Cell Count: 117
[6]
  Population Apoptotic (%): 77%
  Population Fragmented Nuclei (%): 7%
  Population Healthy Nuclei (%): 65%
  Population Hoechst High Intensity Objects (%): 5%
  Population Membrane Permeable-Phenotype (%): 96%
  Population Mitochondria Different-Phenotype (%): 100%
  Population Mitotic Cells (%): 22%
  Population Normal (%): 94%
  Population Pyknosed Nuclei (%): 27%
  Population Tubulin-Different-Phenotype (%): 100%
  Total Cell Count: 948
[7]
  Population Apoptotic (%): 79%
  Population Fragmented Nuclei (%): 29%
  Population Healthy Nuclei (%): 10%
  Population Hoechst High Intensity Objects (%): 22%
  Population Membrane Permeable-Phenotype (%): 27%
  Population Mitochondria Different-Phenotype (%): 27%
  Population Mitotic Cells (%): 20%
  Population Normal (%): 77%
  Population Pyknosed Nuclei (%): 59%
  Population Tubulin-Different-Phenotype (%): 54%
  Total Cell Count: 135
[8]
  Population Apoptotic (%): 100%
  Population Fragmented Nuclei (%): 40%
  Population Healthy Nuclei (%): 25%
  Population Hoechst High Intensity Objects (%): 11%
  Population Membrane Permeable-Phenotype (%): 100%
  Population Mitochondria Different-Phenotype (%): 100%
  Population Mitotic Cells (%): 0%
  Population Normal (%): 88%
  Population Pyknosed Nuclei (%): 33%
  Population Tubulin-Different-Phenotype (%): 100%
  Total Cell Count: 85
[9]
  Population Apoptotic (%): 80%
  Population Fragmented Nuclei (%): 47%
  Population Healthy Nuclei (%): 44%
  Population Hoechst High Intensity Objects (%): 11%
  Population Membrane Permeable-Phenotype (%): 1%
  Population Mitochondria Different-Phenotype (%): 70%
  Population Mitotic Cells (%): 20%
  Population Normal (%): 88%
  Population Pyknosed Nuclei (%): 7%
  Population Tubulin-Different-Phenotype (%): 80%
  Total Cell Count: 143
[10]
  Population Apoptotic (%): 0%
  Population Fragmented Nuclei (%): 61%
  Population Healthy Nuclei (%): 38%
  Population Hoechst High Intensity Objects (%): 21%
  Population Membrane Permeable-Phenotype (%): 0%
  Population Mitochondria Different-Phenotype (%): 71%
  Population Mitotic Cells (%): 0%
  Population Normal (%): 78%
  Population Pyknosed Nuclei (%): 0%
  Population Tubulin-Different-Phenotype (%): 86%
  Total Cell Count: 126
[11]
  Population Apoptotic (%): 82%
  Population Fragmented Nuclei (%): 48%
  Population Healthy Nuclei (%): 22%
  Population Hoechst High Intensity Objects (%): 28%
  Population Membrane Permeable-Phenotype (%): 31%
  Population Mitochondria Different-Phenotype (%): 22%
  Population Mitotic Cells (%): 17%
  Population Normal (%): 71%
  Population Pyknosed Nuclei (%): 29%
  Population Tubulin-Different-Phenotype (%): 27%
  Total Cell Count: 138
[12]
  Population Apoptotic (%): 90%
  Population Fragmented Nuclei (%): 68%
  Population Healthy Nuclei (%): 17%
  Population Hoechst High Intensity Objects (%): 31%
  Population Membrane Permeable-Phenotype (%): 57%
  Population Mitochondria Different-Phenotype (%): 64%
  Population Mitotic Cells (%): 9%
  Population Normal (%): 68%
  Population Pyknosed Nuclei (%): 13%
  Population Tubulin-Different-Phenotype (%): 21%
  Total Cell Count: 115

## O=C(c1cc2c(cc1F)OC(c1ccc(F)cc1)(c1ccc(Cl)cc1Cl)O2)N1CCOCC1 (stereo not given)
[1]
  Population Apoptotic (%): 51%
  Population Fragmented Nuclei (%): 18%
  Population Healthy Nuclei (%): 47%
  Population Hoechst High Intensity Objects (%): 13%
  Population Membrane Permeable-Phenotype (%): 19%
  Population Mitochondria Different-Phenotype (%): 6%
  Population Mitotic Cells (%): 48%
  Population Normal (%): 86%
  Population Pyknosed Nuclei (%): 34%
  Population Tubulin-Different-Phenotype (%): 56%
  Total Cell Count: 112
[2]
  Population Apoptotic (%): 50%
  Population Healthy Nuclei (%): 68%
  Population Hoechst High Intensity Objects (%): 7%
  Population Membrane Permeable-Phenotype (%): 9%
  Population Mitochondria Different-Phenotype (%): 12%
  Population Mitotic Cells (%): 50%
  Population Normal (%): 92%
  Population Pyknosed Nuclei (%): 12%
  Population Tubulin-Different-Phenotype (%): 15%
  Total Cell Count: 78
[3]
  Population Apoptotic (%): 71%
  Population Fragmented Nuclei (%): 31%
  Population Healthy Nuclei (%): 29%
  Population Hoechst High Intensity Objects (%): 12%
  Population Membrane Permeable-Phenotype (%): 4%
  Population Mitochondria Different-Phenotype (%): 43%
  Population Mitotic Cells (%): 28%
  Population Normal (%): 87%
  Population Pyknosed Nuclei (%): 38%
  Population Tubulin-Different-Phenotype (%): 17%
  Total Cell Count: 176
[4]
  Population Fragmented Nuclei (%): 10%
  Population Healthy Nuclei (%): 78%
  Population Hoechst High Intensity Objects (%): 4%
  Population Membrane Permeable-Phenotype (%): 47%
  Population Mitochondria Different-Phenotype (%): 96%
  Population Normal (%): 95%
  Population Pyknosed Nuclei (%): 10%
  Population Tubulin-Different-Phenotype (%): 100%
  Total Cell Count: 52
[5]
  Population Apoptotic (%): 26%
  Population Fragmented Nuclei (%): 17%
  Population Healthy Nuclei (%): 61%
  Population Hoechst High Intensity Objects (%): 18%
  Population Membrane Permeable-Phenotype (%): 18%
  Population Mitochondria Different-Phenotype (%): 12%
  Population Mitotic Cells (%): 73%
  Population Normal (%): 81%
  Population Pyknosed Nuclei (%): 21%
  Population Tubulin-Different-Phenotype (%): 50%
  Total Cell Count: 108
[6]
  Population Apoptotic (%): 33%
  Population Fragmented Nuclei (%): 5%
  Population Healthy Nuclei (%): 88%
  Population Hoechst High Intensity Objects (%): 10%
  Population Membrane Permeable-Phenotype (%): 10%
  Population Mitochondria Different-Phenotype (%): 15%
  Population Mitotic Cells (%): 66%
  Population Normal (%): 89%
  Population Pyknosed Nuclei (%): 5%
  Population Tubulin-Different-Phenotype (%): 21%
  Total Cell Count: 85
[7]
  Population Apoptotic (%): 67%
  Population Fragmented Nuclei (%): 32%
  Population Healthy Nuclei (%): 32%
  Population Hoechst High Intensity Objects (%): 12%
  Population Membrane Permeable-Phenotype (%): 2%
  Population Mitochondria Different-Phenotype (%): 81%
  Population Mitotic Cells (%): 32%
  Population Normal (%): 87%
  Population Pyknosed Nuclei (%): 35%
  Population Tubulin-Different-Phenotype (%): 16%
  Total Cell Count: 169
[8]
  Population Apoptotic (%): 66%
  Population Fragmented Nuclei (%): 8%
  Population Healthy Nuclei (%): 62%
  Population Hoechst High Intensity Objects (%): 6%
  Population Membrane Permeable-Phenotype (%): 64%
  Population Mitochondria Different-Phenotype (%): 100%
  Population Mitotic Cells (%): 33%
  Population Normal (%): 93%
  Population Pyknosed Nuclei (%): 29%
  Population Tubulin-Different-Phenotype (%): 100%
  Total Cell Count: 58
[9]
  Population Apoptotic (%): 42%
  Population Fragmented Nuclei (%): 31%
  Population Healthy Nuclei (%): 50%
  Population Hoechst High Intensity Objects (%): 11%
  Population Membrane Permeable-Phenotype (%): 15%
  Population Mitochondria Different-Phenotype (%): 11%
  Population Mitotic Cells (%): 57%
  Population Normal (%): 88%
  Population Pyknosed Nuclei (%): 18%
  Population Tubulin-Different-Phenotype (%): 43%
  Total Cell Count: 119
[10]
  Population Apoptotic (%): 33%
  Population Fragmented Nuclei (%): 18%
  Population Healthy Nuclei (%): 73%
  Population Hoechst High Intensity Objects (%): 12%
  Population Membrane Permeable-Phenotype (%): 8%
  Population Mitochondria Different-Phenotype (%): 5%
  Population Mitotic Cells (%): 66%
  Population Normal (%): 87%
  Population Pyknosed Nuclei (%): 7%
  Population Tubulin-Different-Phenotype (%): 37%
  Total Cell Count: 90
[11]
  Population Apoptotic (%): 80%
  Population Fragmented Nuclei (%): 33%
  Population Healthy Nuclei (%): 42%
  Population Hoechst High Intensity Objects (%): 14%
  Population Membrane Permeable-Phenotype (%): 1%
  Population Mitochondria Different-Phenotype (%): 70%
  Population Mitotic Cells (%): 20%
  Population Normal (%): 85%
  Population Pyknosed Nuclei (%): 24%
  Population Tubulin-Different-Phenotype (%): 6%
  Total Cell Count: 167
[12]
  Population Apoptotic (%): 81%
  Population Fragmented Nuclei (%): 34%
  Population Healthy Nuclei (%): 56%
  Population Hoechst High Intensity Objects (%): 12%
  Population Membrane Permeable-Phenotype (%): 0%
  Population Mitochondria Different-Phenotype (%): 90%
  Population Mitotic Cells (%): 18%
  Population Normal (%): 87%
  Population Pyknosed Nuclei (%): 9%
  Population Tubulin-Different-Phenotype (%): 3%
  Total Cell Count: 133
